Screening data (PubChem)
Runt-CBFb FRET = Runt domain-CBFb interaction inhibition; AID 1496; Q01196+Q13951; inhibition, % at 20 µM; Cerulean-Runt/Venus-CBFb FRET ratio 530/480, 1 h; actives 0.46% (n = 220,000);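 active means inhibition over about 50% at 20 µM in the single-dose screen, limit read from the data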;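 further: 0% = DMSO wells and 100% = excess unlabeled CBFb competitor control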
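Assay system: Cerulean-Runt domain / Medium: Tris 50 mM pH 7.5, KCl, K2SO4, 0.01% BSA / Timing: protein complex preformed 1 h, compound exposure 1 h, room temperature, dark / Measured by: FRET, excitation 422 nm, emission at 530 and 480 nm / Evaluation: loss of energy transfer signal / Control set: 5 µM unlabeled CBFb as full-inhibition high control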
TNF necrop inh = blocks TNF-alpha induced death of Jurkat FADD-/- cells | activation (protection from cell death), % at 10 µM | AID 463075 | Jurkat FADD-/- TNF necroptosis rescue, ATP luminescence, 24 h; 0 = TNF only, 100 = no-TNF cells | actives 0.068% (n = 220,000);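 active means activation, meaning protection from cell death, of at least 50% relative to plate controls; inactive means activation below 50%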;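 further: necroptosis triggered by 40 ng/mL TNF-alpha added together with compound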
Runt-SMMHC FRET = inhibitors of human RUNX1 Runt domain binding to CBFb-SMMHC; Q01196+Q13951; Cerulean-Runt/Venus-CBFb-SMMHC FRET ratio 530/480, 1 h; inhibition, % at 20 µM; actives 0.74% (n = 220,000);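 active means mean inhibition across duplicate retests at 20 µM reaching about 50%, limit read from the data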;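 further: 0% = DMSO wells and 100% = wells with excess untagged CBFb-SMMHC; inhibitors lower the FRET ratio by blocking Runt binding to CBFb-SMMHC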
L929 necroptosis = blocks zVAD induced death of L929 cells; L929 zVAD necroptosis rescue, ATP luminescence, 24 h; with zVAD 60 µM; viability rescue, % at 10 µM; actives 0.38% (n = 220,000);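 active means activation, scaled between plate controls, above about 75%, limit read from the data; inactive means activation under that limit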;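 further: 0% = zVAD with DMSO and 100% = DMSO alone without zVAD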
Hck-Nef inh = inhibitors of human Hck kinase activated by Nef; actives 0.68% (n = 220,000); Recombinant Hck-YEEI plus Nef, Z-Lyte FRET kinase assay; inhibition, % at 20 µM;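 active means Hck-Nef kinase inhibition above about 50%, limit read from the data; inactive means inhibition below that limit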;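 further: 0% = DMSO with Hck plus Nef and 100% = Hck alone without Nef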
Target sequence (P08631 whole entry, looked up): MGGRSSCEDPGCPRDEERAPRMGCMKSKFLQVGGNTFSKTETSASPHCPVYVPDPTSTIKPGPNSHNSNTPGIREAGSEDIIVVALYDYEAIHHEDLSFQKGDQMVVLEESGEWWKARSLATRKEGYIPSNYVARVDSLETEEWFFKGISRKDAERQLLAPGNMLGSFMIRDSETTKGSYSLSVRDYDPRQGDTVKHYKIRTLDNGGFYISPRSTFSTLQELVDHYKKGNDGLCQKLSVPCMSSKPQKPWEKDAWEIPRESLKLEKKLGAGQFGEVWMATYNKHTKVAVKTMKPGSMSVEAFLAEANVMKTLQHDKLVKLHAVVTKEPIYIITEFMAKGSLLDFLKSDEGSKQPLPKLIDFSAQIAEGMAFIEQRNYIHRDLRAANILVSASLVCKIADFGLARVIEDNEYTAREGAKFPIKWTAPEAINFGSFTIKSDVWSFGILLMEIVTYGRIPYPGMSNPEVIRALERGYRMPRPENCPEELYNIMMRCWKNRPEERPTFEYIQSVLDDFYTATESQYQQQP
RanGTP-Impb inh = inhibitors of RanGTP-importin-beta interaction, primary screen, biochemical, FRET, CFP-Ran, YFP-importin-beta, homogeneous | inhibition, % (test concentration not listed) | actives 1.1% (n = 300,000) | cell-free CFP-Ran/YFP-importin-beta FRET ratio;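 active means more than half of the replicate wells show a fall in the fluorescence ratio signal beyond about 16%, limit read from the data, passing the limit was not always enough; inconclusive means exactly half of the replicate wells pass the set limit; inactive means fewer than half of replicates pass the limit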;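 further: 0% = DMSO wells and 100% = Ran loaded with GDP instead of GTP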
RUNX1 CBFb TR = inhibitors of human RUNX1 Runt domain binding to CBFb | TR-FRET RUNX1 Runt domain-CBFb binding | AID 1502 | shares compounds with Runt-CBFb FRET | inhibition, % at 20 µM | actives 20% (n = 480); in the data active means inhibition above about 40%
Starred values were filed as active, the others as inactive; i = inactive; ? = inconclusive; / = not tested or not shown. This is a sample that favours compounds with a hit; in the whole collection about 2.1% have one here.

SMILES | Runt-CBFb FRET | TNF necrop inh | Runt-SMMHC FRET | L929 necroptosis | Hck-Nef inh | RanGTP-Impb inh | RUNX1 CBFb TR
O=C(Nc1ccc2nc(-c3ccccc3)[nH]c2c1)c1ccco1 | 0 | 0 | -2 | 15 | -1 | -2 | /
CCNC(=S)N(CCO)Cc1cc2cc3c(cc2[nH]c1=O)OCO3 | / | / | / | / | / | -15 | /
O=C(CCC(=O)N(CC(=O)NC1CCCC1)c1cccc(F)c1)Nc1nccs1 | / | / | / | / | / | 2 | /
CN1C=CC2=C(C#N)C(N)C(C#N)(C#N)C(c3ccccc3)C2C1 (stereo unspecified) | 71* | -1 | 62* | 1 | 24 | 40* | 32
Fc1ccc(C2CC(c3ccco3)=Nc3ccccc3S2)cc1 (stereo unspecified) | 51* | -1 | 34 | 0 | -28 | 3 | -5
COc1cccc(C2C(C(=O)Nc3nc4ccccc4s3)=C(C)NC3=C2C(=O)CC(C)(C)C3)c1OC (stereo unspecified) | 54* | -12 | 82* | 2 | 57* | 69* | 6
S=C(c1ccc(Br)cc1)N1CCN(Cc2ccccc2)CC1 | 54* | 0 | 50 | 0 | 0 | -1 | 19
O=[N+]([O-])c1cc(S(=O)(=O)N2CCOCC2)ccc1N1CCCC1 | 4 | 1 | -3 | 0 | 17 | -1 | /
COc1ccc(CN2CCC(n3nccc3NC(=O)C3CC3)CC2)cc1O | / | / | / | / | / | -1 | /
O=c1cc(O)c2sc(Nc3cccc(C(F)(F)F)c3)nc2[nH]1 | 60* | 0 | 45 | 1 | 4 | -2 | 29
O=C(Nc1cccc(Br)c1)c1ccc(OC2CSC2)cc1 | 6 | 1 | 2 | 65 | 22 | -3 | /
COc1ccc(CNC(=O)C2CCN(S(=O)(=O)c3ccc4nc5c(c(C(=O)O)c4c3)CC(C)CC5)CC2)cc1 (stereo unspecified) | / | / | / | / | / | 1 | /
CCCc1ccc2oc(C(=O)NCCCN3CCOCC3)c(C)c2c1 | / | / | / | / | / | 1 | /
CC(=O)N1CC[n+]2c(-c3ccc(Cl)cc3)csc21 | 60* | 0 | 58* | / | 16 | -1 | 10
CCOC(=O)C1=C(Cc2ccc(C)cc2)C(=O)c2ccccc2C1=O | 50* | -24 | 51* | 0 | -3 | -11 | -51
CCCCc1c(C)c(C#N)c2nc3ccccc3n2c1Nc1c(C)n(C)n(-c2ccccc2)c1=O | 53* | -2 | 65* | 0 | 8 | 21* | -4
Fc1ccc(/C=C\c2nccc3c2[nH]c2ccccc23)cc1 | 12 | 0 | 37 | 6 | 27 | 4 | /
Nc1cccnc1Sc1ccc([N+](=O)[O-])cn1 | 54* | 1 | 60 | 0 | 3 | 2 | -5
Oc1ccc(-c2cnns2)c(O)c1 | 73* | -7 | / | 0 | 4 | 1 | 58*
Cc1c(Nc2c3ccccc3nc3ccccc23)c(=O)n(-c2ccccc2)n1C | 114* | 2 | 29 | -1 | 4 | 56* | -4
O=C(O)c1cc(Cl)ccc1-c1ccc(/C=C/c2cc(C(F)(F)F)[nH]c(=O)n2)o1 | 52* | 1 | 92* | 21 | 26 | -378 | 29
CN1CCN(C(=S)c2ccc(Br)cc2)CC1 | 50* | 2 | 44 | 1 | 2 | ? | 6
O=C(C#Cc1cccc([N+](=O)[O-])c1)c1ccccc1 | 51* | -19 | 30 | 0 | 7 | 0 | 28
CO/N=C/CC(=O)c1cnc(-c2ccc(Cl)cc2)s1 | 1 | 2 | -6 | 3 | 23 | 3 | /
CSc1ccc(C(=S)N2CCN(C)CC2)cc1 | 54* | -1 | 39 | 1 | 1 | -1 | -10
SMILES | Runt-CBFb FRET | TNF necrop inh | Runt-SMMHC FRET | L929 necroptosis | Hck-Nef inh | RanGTP-Impb inh | RUNX1 CBFb TR
Fc1ccc(-c2csc(-c3cccnc3)n2)cc1F | / | / | / | / | / | -5 | /
CCN1CCc2nc(NC(=O)c3ccc4c(c3)OCCO4)sc2C1 | 51* | -5 | 112* | 0 | 7 | 80* | -13
Oc1ccc(-c2csc(-c3cccnc3)n2)cc1O | 53* | -3 | 33 | 55 | 30 | -1 | 68*
CCCOc1ccccc1C1NC(=O)NC(C)=C1C(=O)OCCOC (stereo unspecified) | -1 | 0 | -1 | -1 | -19 | 0 | /
CCCCCCCCCCCCCCCC[n+]1ccc(C(N)=O)cc1 | -9 | -11 | -13 | 0 | 23 | / | /
O=C(NC1CCCc2ccccc21)C1CCC(CNS(=O)(=O)c2cccc3nsnc23)CC1 (stereo unspecified) | 83* | 0 | -2 | 0 | 0 | ? | 18
CCCOc1ccccc1-c1nc2c([nH]1)c(=O)[nH]c(=O)n2C | 75* | -2 | 133* | 0 | 3 | 75* | -13
O=C(COc1ccc(Cl)cc1)NCc1nnc(SCC(=O)N2CCCC2)o1 | 0 | -1 | -2 | -1 | -17 | 8 | /
O=C(O)c1ccccc1C(=O)Nc1n[nH]c(=S)s1 | 54* | -2 | 43 | 0 | 1 | -1 | 20
O=C(c1ccc(Br)cc1)N1CCN(Cc2ccccc2)CC1 | / | / | / | / | / | -2 | /
COc1cc(/C=C(\C#N)c2nc3ccccc3[nH]2)cc(Br)c1OCc1ccc(F)cc1 | 54* | -10 | 106* | 1 | 4 | 5 | -7
Cc1ncoc1C(=O)Nc1ncc([N+](=O)[O-])s1 | 64* | -1 | 27 | 0 | -55 | 1 | 20
Cc1cccc(C)c1NC(=O)CNC(=O)CCCc1c[nH]c2ccccc12 | / | / | / | / | / | 0 | /
COc1ccc(-c2nnc(NC(=O)c3ccco3)s2)cc1 | / | / | / | / | / | 3 | /
CCOC(=O)CC(=O)CSc1nc(CC)c(C)cc1C#N | 53* | 3 | 32 | 2 | 9 | 3 | -82
Cc1cc(C)nc(SCNC(=O)c2ccc(F)cc2)n1 | 53* | 0 | 17 | 0 | 6 | 1 | 8
O=[N+]([O-])c1ccc(C2CC(c3ccccc3)=Nc3ccccc3S2)cc1 (stereo unspecified) | 56* | -5 | -3 | 0 | 20 | -2 | 20
COc1cccc(OC)c1OC(=O)/C=C/c1ccc(C)o1 | / | / | / | / | / | 2 | /
Cc1ccc(C2NC(=O)c3ccccc3N2)s1 (stereo unspecified) | -2 | -7 | -4 | 0 | 1 | 2 | /
COc1ccc2cc(C(=O)c3ccccc3)c(=O)oc2c1 | 2 | 0 | 5 | 0 | 1 | -4 | /
